From ChEMBL document CHEMBL1154891, “Cytotoxic acylphloroglucinol derivatives from the twigs of Garcinia cowa” (J Nat Prod, 2010) come the findings set out here.

Activity calls are given as the source filed them. The calls are words filed in the database; no cut-off is given here.

As a reminder, the IC50 is the concentration that gives 50% inhibition. The low end stands for greater potency, the high end for weaker potency.

A short description of data set [1]: Cytotoxicity against human CCD-18Co cells at 5 uM after 24 hrs by MTT assay.
For data set [2], the system named is HT-29. Kind of data set: Cytotoxicity against human HT-29 cells after 24 hrs by MTT assay. The conditions noted are these: HT-29, 24 h. Format: functional, cell-based. In a few lines: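 MTT read-out: 3 h at 37 °C, DMSO solubilization, A570 with 620 nm background. Viability relative to untreated control; IC50 derived. Cisplatin in saline run in parallel as positive control. Mean + SEM.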
(In general: Tetrazolium dyes change colour on reduction, which living cells bring about.)

Data set [3] concerns HT-29. Briefly: Cytotoxicity against human HT-29 cells at 5 uM after 24 hrs by MTT assay. Type of data set: functional.
In data set [4] the test system is HCT-116. Briefly: Cytotoxicity against human HCT116 cells at 5 uM after 24 hrs by MTT assay. Format: functional, cell-based.
The nature of data set [5]: Cytotoxicity against human CCD-18Co cells at 5 uM after 24 hrs by MTT assay. Format: cell-based. A digest of the protocol: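 CCD-18Co colon fibroblasts grown in MEM with 10% FBS and HEPES at 37 °C, 5% CO2, seeded overnight at 7 × 10^3 cells/well. MTT added for 3 h at 37 °C, formazan dissolved in DMSO, A570 read with 620 nm background subtraction. Untreated = 100%. Triplicate, ≥3 independent experiments, mean + SEM.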

For `CC(C)=CC[C@@H]1C[C@@]23C[C@@H](CC=C(C)C)C(C)(C)[C@](CC=C(C)C)(C(=O)C(C(=O)c4ccc(O)c(O)c4)=C2OC1(C)C)C3=O`, the Activity entry in data set [1] and in data set [5] was “Non-toxic” each time. The half-inhibitory concentration (IC50) in data set [2] was determined as 5.1 µM. The result in data set [3] and in data set [4] was Active.
As for `CC(C)=CC[C@H]1C[C@@]23C[C@@H](CC=C(C)C)C(C)(C)[C@@](CC=C(C)C)(C(=O)C(C(=O)c4ccc(O)c(O)c4)=C2OC1(C)C)C3=O` [CAMBOGIN], the Activity entry in data set [1] and in data set [5] was “Non-toxic” in each case. The result in data set [3] and in data set [4] was Active.
`CC(C)=CCC/C(C)=C/C[C@H]1CC(C)(C)OC2=CC(=O)[C@]3(CC=C(C)C)C(=O)[C@@]21CC[C@]3(C)CCC=C(C)C` [GARCICOWIN A]: the Activity entry in data set [1] and in data set [5] was “Non-toxic” throughout.
In the case of `CC(C)=CCC/C(C)=C/C[C@@H]1C[C@]2(CC=C(C)C)C(=O)[C@@](CC=C(C)C)(C(=O)C(C(=O)c3cccc(O)c3)=C2O)[C@@]1(C)CCC=C(C)C` [GARCICOWIN B], the Activity entry in data set [1] and in data set [5] was “Non-toxic” in each case.
Consider `C=C(C)[C@@H]1C[C@]23C[C@@H](CC=C(C)C)C(C)(C)[C@](CC=C(C)C)(C(=O)C(C(=O)c4ccc(O)c(O)c4)=C2O[C@H]1C=C(C)C)C3=O` [GARCICOWIN D], for which the Activity result in data set [1] is “Non-toxic”; in data set [3], 57.7%; in data set [5] it was “Non-toxic”.
With `C=C(C)[C@@H]1C[C@]23C[C@H](CC=C(C)C)C(C)(C)[C@](CC=C(C)C)(C(=O)C(C(=O)c4ccc(O)c(O)c4)=C2O[C@H]1C=C(C)C)C3=O` [GARCINIALIPTONE B], the figures for the Activity entry in data set [1], in data set [3] and in data set [5] were “Non-toxic”, 73.8% and “Non-toxic”, respectively.
For `CC(C)=CCC/C(C)=C/C[C@@H]1C[C@@]2(C/C=C(\C)CCC=C(C)C)C(=O)[C@](CC=C(C)C)(C(=O)C(C(=O)c3ccc(O)c(O)c3)=C2O)C1(C)C` [GUTTIFERONE B], the Activity result in data set [1] and in data set [5] was “Non-toxic” each time. Moreover, the outcome in data set [3] and in data set [4] was Active.
Take `CC(C)=CCC/C(C)=C/C[C@@H]1C[C@]2(CC=C(C)C)C(=O)[C@@](CC=C(C)C)(C(=O)C(C(=O)c3ccc(O)c(O)c3)=C2O)C1(C)C` [OBLONGIFOLIN B]: the Activity result in data set [1] and in data set [5] was “Non-toxic” in each case. For the same compound, the result in data set [3] and in data set [4] was Active.
On to `CC(C)=CCC/C(C)=C/C[C@@H]1C[C@]2(CC=C(C)C)C(=O)[C@@](CC=C(C)C)(C(=O)C(C(=O)c3ccc(O)c(O)c3)=C2O)[C@@]1(C)CCC=C(C)C` [OBLONGIFOLIN C], for which the Activity entry in data set [1] and in data set [5] was “Non-toxic” each time. The outcome in data set [3] and in data set [4] was Active.
`CC(C)=CCC/C(C)=C/C[C@H]1C[C@]2(C/C=C(\C)CCC=C(C)C)C(=O)[C@@](CC=C(C)C)(C(=O)C(C(=O)c3ccc(O)c(O)c3)=C2O)C1(C)C` [OBLONGIFOLIN D]: the Activity entry in data set [1] and in data set [5] was “Non-toxic” in each case. Besides, the outcome in data set [3] and in data set [4] was inactive.
